Compound activity: PubChem, several laboratories
ATG4B inhibitor: blocks human ATG4B protease cleavage of LC3 substrate; Q9Y4P1; 0.51% of 340,000 active; AID 504462; ATG4B cleavage of LC3-PLA2, NBD-HPC fluorescence, 1 h; inhibition, % at 8.33 µM; in the data active means inhibition above about 40%
HTRA1 inhibitor: HTRA1 (human) protease inhibition. Q92743. recombinant HTRA1, FP-rhodamine activity-based probe, fluorescence polarization. inhibition, % at 5.96 µM. 0.5% of 340,000 active. AID 504803; in the data active means inhibition above about 36%;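 further: 0% = enzyme with DMSO and 100% = wells lacking enzyme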
Target sequence (Q92743 whole entry, looked up): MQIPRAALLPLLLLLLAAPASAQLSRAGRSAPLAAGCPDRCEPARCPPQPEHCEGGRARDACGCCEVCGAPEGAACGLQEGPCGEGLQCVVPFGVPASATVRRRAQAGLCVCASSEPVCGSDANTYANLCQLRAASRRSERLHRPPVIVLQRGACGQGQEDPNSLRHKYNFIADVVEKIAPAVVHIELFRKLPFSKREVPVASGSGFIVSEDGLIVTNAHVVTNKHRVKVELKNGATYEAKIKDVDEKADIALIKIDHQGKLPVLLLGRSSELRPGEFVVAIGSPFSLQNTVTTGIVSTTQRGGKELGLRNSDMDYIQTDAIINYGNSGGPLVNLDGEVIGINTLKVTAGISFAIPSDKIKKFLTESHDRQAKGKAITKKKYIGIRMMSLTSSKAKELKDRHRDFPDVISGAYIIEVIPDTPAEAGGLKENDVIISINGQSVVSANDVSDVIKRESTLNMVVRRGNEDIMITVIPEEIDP
TCR CD3 inh: blocks the human TCR-CD3 interaction | 0.37% of 360,000 active | AID 651800 | TAMRA-labeled TCR probe fluorescence, biochemical | inhibition, % at 9.4 µM; in the data active means inhibition above about 19%;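 further: recombinant mutant TCR 2C K166C tagged with TAMRA read by polarization; 0% = receptor in buffer alone and 100% = receptor with positive control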
SIAE inh: inhibitors of human sialic acid acetylesterase SIAE | 0.69% of 370,000 active | inhibition, % at 9.66 µM | Q9HAT2 | SIAE FP-Rh probe binding, fluorescence polarization;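 active means inhibition above a cutoff: mean of compounds within the control limits plus 3 SD of those, cut at about 17% in these data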;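 further: 0% = plate median of compound wells and 100% = probe without SIAE protein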
mABHD4 FP: inhibitors of mouse ABHD4; purified mABHD4, FP-Rh probe fluorescence polarization; 0.54% of 370,000 active; Q8VD66; inhibition, % at 8.92 µM;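 active means inhibition exceeding the mean over every tested compound plus 3 SD, cut at about 30% in these data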;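 further: 0% = plate median of compound wells and 100% = S159A mutant with DMSO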
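Assay system: Wild-type mouse ABHD4 protein | Medium: HEPES pH 7.0 buffer, 150 mM NaCl, 0.01% Pluronic F-127 | Incubation: Enzyme–compound pre-incubation 45 min, then probe 60 min, both 25 °C | Technique: Fluorescence polarization with parallel and perpendicular emission, 525/598 nm | Evaluation: % inhibition of FP-Rh probe binding versus controls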
PRMT1 inh: PRMT1 (human) inhibition, primary screen; recombinant PRMT1, activity-based probe fluorescence polarization; inhibition, % at 2.79 µM; 1.3% of 370,000 active; AID 652257;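 active means inhibition above about 21% made by adding two undisclosed values, limit read from the data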
HTRA1 conf: HTRA1 (human) inhibition, confirmation. shares compounds with HTRA1 inhibitor. recombinant HTRA1, FP-rhodamine activity-based probe, fluorescence polarization. inhibition, % at 5.96 µM. 66% of 1,600 active. AID 540248;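 active means mean inhibition over three repeats above a set limit taken from the earlier primary screen, cut at about 37% in these data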;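 further: 0% = HTRA1 with DMSO and 100% = wells lacking HTRA1; inhibitors block probe binding so polarization drops and inhibition rises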
* hit, by the source's call; x = no result shown. A selection: hits, their analogues and other compounds. The true share with any hit is near 2.9%.

SMILES | ATG4B inhibitor | HTRA1 inhibitor | TCR CD3 inh | SIAE inh | mABHD4 FP | PRMT1 inh | HTRA1 conf
COc1ccc(C2C(C(=O)Nc3ccc(C)c(C)c3)CCC(=O)N2c2ccc(OC)cc2)cc1 (centres undefined) | x | x | x | 4 | -2 | -2 | x
COc1cc(NC(C)CCCNC(C)C)c2ncccc2c1OC (centres undefined) | -6 | 6 | 2 | 9 | 16 | 2 | x
CNc1nc(N)c([N+](=O)[O-])c(Nc2ccccc2)n1 | x | x | x | 0 | -1 | -3 | x
CCn1c2ccccc2c2c3ncc4cccn4c3ccc21 | 35 | 47* | 1 | -28 | 9 | 7 | -17
O=C1CCC/C(=N/Nc2ccc(Cl)cc2)C1 | 2 | 37* | 2 | 6 | 18 | 2 | 42*
COc1cccc(N2CCN(CC(=O)NCc3ccc(F)cc3)CC2)c1 | x | x | x | -1 | 6 | 3 | x
C=CCn1c(SCCN2CCOCC2)nc2c1c(=O)[nH]c(=O)n2C | -7 | 3 | 0 | -2 | 7 | 2 | x
O=C(NCc1ccco1)c1cccc2c1C(=O)c1ccc(N3CCC(Cc4ccccc4)CC3)cc1S2(=O)=O | -7 | -18 | x | x | x | x | x
C=CCN1CCc2c(cc(O)c(O)c2Br)[C@@H](c2ccccc2)C1 | -8 | 51* | 6 | -3 | 15 | 3 | 68*
O=C(NCc1cccnc1)C(=O)c1c[nH]c2ccccc12 | -9 | -2 | 3 | 4 | 0 | 0 | x
Cc1c(-n2c(O)c(C3=c4ccccc4=NC3=O)sc2=O)c(=O)n(-c2ccccc2)n1C | -3 | -1 | 4 | 5 | 7 | 3 | x
O=C(COc1ccccc1C(=O)N/N=C\c1ccc(O)c(O)c1)N/N=C/c1ccc(O)c(O)c1 | 26 | 47* | x | x | x | x | 59*
C=CCN1C(=O)[C@H](CC(=O)N2CCOCC2)[C@@]2(C(=O)OCC)CCCC=C12 | x | x | x | 5 | 2 | -6 | x
COc1cccc2nc3cc(C)c(C)cc3nc12 | -8 | 48* | 7 | 11 | 28 | 7 | 6
Cc1cccc2sc(NNC(=O)c3ccc(S(=O)(=O)N4CCCC(C)C4)cc3)nc12 (centres undefined) | -7 | 45* | -3 | 16 | 21 | 4 | 41*
N#CC1=C(N)N(c2ccc(Br)cc2)C2=C(C(=O)CCC2)C1c1cccnc1 (centres undefined) | 5 | 46* | -2 | 5 | 15 | 8 | -1
CCC(=O)NC(c1ccccc1OC)c1ccc2cccnc2c1O (centres undefined) | 8 | 41* | x | x | x | x | 43*
S=C(N=Nc1ccccc1)NNc1ccccc1 | 7 | 43* | 3 | 3 | 22 | 4 | 43*
Cc1nn(Cc2ccc(C(=O)Nc3nc4c(C)cccc4s3)o2)c(C)c1Br | 34 | -9 | 1 | -18 | -10 | 3 | x
Cc1cc2c(nc1C)CCCN2S(=O)(=O)c1ccc(C#N)cc1 | x | x | 0 | -3 | 3 | 2 | x
CCc1ccc(CNc2ccc(N3CCN(C(C)=O)CC3)cc2)cc1 | -1 | 42* | -2 | 8 | 27 | 6 | 4
CCOC(=O)CCC(=O)N1CCOCCOCCOCC1 | -2 | -5 | 1 | -5 | -3 | -3 | x
CN1CCc2cccc3c2[C@@H]1Cc1ccc(O)c(O)c1-3 | 1 | 49* | x | x | x | x | 53*
Oc1ccc(C23CC4CC(CC(C4)C2)C3)cc1O | -11 | 59* | -3 | 4 | 18 | 7 | 81*
CCn1c(SCC(=O)c2ccc(O)c(O)c2)nnc1-c1ccc(C)cc1 | -6 | 49* | 2 | 11 | 32* | 8 | 77*
SMILES | ATG4B inhibitor | HTRA1 inhibitor | TCR CD3 inh | SIAE inh | mABHD4 FP | PRMT1 inh | HTRA1 conf
CC1CCCCC1NC(=O)COC(=O)c1c2c(nc3ccccc13)/C(=C\c1ccco1)CC2 (centres undefined) | 20 | 57* | 6 | 12 | 33* | 14 | 4
O=C1C2CCCCN2C(=O)N1CCCN1CCN(c2ccc(F)cc2)CC1 (centres undefined) | 6 | 2 | x | x | x | x | x
COc1ccc(CCN2C(=O)c3cccc4c(C(=O)N5CCCCC5)ccc(c34)C2=O)cc1OC | -14 | -1 | 8 | 6 | 3 | 1 | x
N/C(Cc1cccc2ccccc12)=N\OC(=O)c1ccc2c(c1)OCO2 | 8 | 43* | -17 | 3 | 9 | 9 | -9
Oc1c(CN2CCN(c3ccccc3)CC2)cc(Br)c2cccnc12 | 1 | 56* | 6 | 6 | 15 | 0 | 44*
COc1ccc(-c2noc(-c3ccc4c(c3)OCO4)n2)cc1 | -9 | -2 | -3 | -1 | -2 | 0 | x
COC(=O)[C@]12C[C@H](CC(=O)NCC34CC5CC(CC(C5)C3)C4)C(=O)N(Cc3ccc(Cl)cc3Cl)C1=C[C@H](C1CCCC1)O[C@@H]2C | x | x | x | -8 | -7 | 0 | x
O=Nc1c(O)[nH]c2c(F)cccc12 | -2 | 13 | -3 | 5 | 8 | 1 | x
CCCCNC(=O)C1(C(=O)c2ccc(OC)cc2)CC(c2ccccn2)=NO1 (centres undefined) | x | x | x | 5 | -2 | 4 | x
COc1ccc(-c2c[n+]3c4n2CCCCC4=C(c2ccc(Br)cc2)C3)cc1 | 8 | 52* | -9 | 0 | 2 | 1 | 21
CCC[C@H]1[C@@H](NC(=O)C2CCCCC2)CC[C@@]23CCCN2C(=O)CCC[C@@H]13 | x | x | x | -22 | 5 | 2 | x
Cc1cc(C)c2nc(NNC(=O)c3ccc(S(=O)(=O)N4CCCCC4)cc3)sc2c1 | -8 | 49* | -3 | 10 | 15 | 1 | 24
FC(F)(F)c1cnc(NNC(=S)Nc2ccccc2)c(Cl)c1 | x | 47* | -3 | 7 | 11 | -2 | 30
Oc1cc2c(cc1O)C(c1ccccc1)CNCC2 (centres undefined) | -3 | 7 | -6 | 0 | 4 | 9 | x
CC(c1ccccc1)N1CC[C@H]2C=CC[C@@H](C(=O)Nc3ccc(F)c(F)c3)[C@H]2C1=O (some centres undefined) | x | x | x | 10 | -4 | -2 | x
CC(=O)C(C(C)=O)c1c(Cl)c(O)c(O)c2c(C(=O)c3ccccc3)coc12 | 7 | 65* | -2 | -1 | 43* | 79* | 82*
O=C(NC(=S)NCc1ccccc1)c1cccnc1 | -2 | -4 | 1 | -2 | 1 | -4 | x
O=C(Cn1c(-c2cncs2)nc2ccccc21)N1CCCCC1 | x | x | x | 1 | 3 | 5 | x
O=C(NN=C1CCN(Cc2ccccc2)CC1)c1cc(Br)ccc1O | 6 | 40* | 13 | 11 | 9 | 0 | 13
COc1ccccc1N1CCN(Cc2ccc(O)c3ncccc23)CC1 | -4 | 45* | -1 | 5 | 6 | -6 | 53*
CCS(=O)(=O)Nc1ccc2c(c1)C(=O)N(C)[C@@H]1CC[C@H](CC(=O)OC)O[C@H]1CO2 | x | x | x | -4 | 3 | -1 | x
CCCC(=O)NC(c1ccccc1)c1ccc2cccnc2c1O (centres undefined) | 1 | 47* | -8 | 17 | 15 | 0 | 45*
Cc1ccc(C)c(N=Nc2ccc(O)c3ncccc23)c1 | 12 | 52* | 0 | 11 | 9 | 2 | 66*
CN=c1scc(-c2ccco2)n1/N=C/c1ccc(O)c(O)c1 | 10 | 74* | 15 | -2 | 40* | 9 | 73*
